Substitutions are numbered along the chain they refer to.
Tests used:
[1] = biological target: purified human recombinant NAPE-PLD (Homo sapiens, UniProt Q6IQ20); assay: Inhibition of purified human recombinant NAPE-PLD; format: biochemical
Outline: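 Purified recombinant human NAPE-PLD. Michaelis-Menten kinetics and activity time-course were run with vehicle (1% DMSO) or test compound at 50 or 100 μM. Reversibility was tested by rapid dilution after preincubating the enzyme with vehicle (1% DMSO) or test compound (100 μM).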

Q320A NAPE-PLD mutant = biological target: T1, Q320A NAPE-PLD mutant (Homo sapiens, UniProt Q6IQ20, Q320A); assay: Inhibition of Q320A NAPE-PLD mutant; format: biochemical
T1 sequence (Q6IQ20 1-393 Q320A): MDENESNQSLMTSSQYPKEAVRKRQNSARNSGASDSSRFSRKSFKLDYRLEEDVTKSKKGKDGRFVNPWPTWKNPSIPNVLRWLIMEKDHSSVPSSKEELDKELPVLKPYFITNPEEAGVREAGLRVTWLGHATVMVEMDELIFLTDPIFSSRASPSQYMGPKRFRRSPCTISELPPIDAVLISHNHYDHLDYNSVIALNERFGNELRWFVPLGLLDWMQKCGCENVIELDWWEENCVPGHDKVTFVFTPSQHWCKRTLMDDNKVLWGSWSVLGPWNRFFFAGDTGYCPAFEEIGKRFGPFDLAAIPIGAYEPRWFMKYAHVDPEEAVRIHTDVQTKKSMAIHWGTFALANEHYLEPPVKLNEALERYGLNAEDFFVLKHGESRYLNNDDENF

Q320S NAPE-PLD = biological target: T2, Q320S NAPE-PLD (Homo sapiens, UniProt Q6IQ20, Q320S); assay: Inhibition of Q320S NAPE-PLD mutant; format: biochemical
T2 sequence (Q6IQ20 1-393 Q320S): T1 sequence (Q6IQ20 1-393 Q320A) with A320S

[2] = biological target: T3, NAPE-PLD mutant Q158S/Y159S (Homo sapiens, UniProt Q6IQ20, Q158S/Y159S); assay: Inhibition of double NAPE-PLD mutant Q158S/Y159S; format: biochemical; details: mutant unable to bind bile acids
T3 sequence (Q6IQ20 1-393 Q158S/Y159S): T1 sequence (Q6IQ20 1-393 Q320A) with Q158S, Y159S, A320Q

[3] = biological target: carbonic anhydrase (CA) II (Homo sapiens, UniProt P00918); assay: Selectivity: zinc-dependent enzyme carbonic anhydrase II; format: biochemical; details: 50 μM
neutral endopeptidase = neutral endopeptidase (Homo sapiens, UniProt P08473); assay: Selectivity: zinc-dependent enzyme neutral endopeptidase; format: biochemical; details: 50 μM
Sequence of neutral endopeptidase (P08473 whole entry, species assumed): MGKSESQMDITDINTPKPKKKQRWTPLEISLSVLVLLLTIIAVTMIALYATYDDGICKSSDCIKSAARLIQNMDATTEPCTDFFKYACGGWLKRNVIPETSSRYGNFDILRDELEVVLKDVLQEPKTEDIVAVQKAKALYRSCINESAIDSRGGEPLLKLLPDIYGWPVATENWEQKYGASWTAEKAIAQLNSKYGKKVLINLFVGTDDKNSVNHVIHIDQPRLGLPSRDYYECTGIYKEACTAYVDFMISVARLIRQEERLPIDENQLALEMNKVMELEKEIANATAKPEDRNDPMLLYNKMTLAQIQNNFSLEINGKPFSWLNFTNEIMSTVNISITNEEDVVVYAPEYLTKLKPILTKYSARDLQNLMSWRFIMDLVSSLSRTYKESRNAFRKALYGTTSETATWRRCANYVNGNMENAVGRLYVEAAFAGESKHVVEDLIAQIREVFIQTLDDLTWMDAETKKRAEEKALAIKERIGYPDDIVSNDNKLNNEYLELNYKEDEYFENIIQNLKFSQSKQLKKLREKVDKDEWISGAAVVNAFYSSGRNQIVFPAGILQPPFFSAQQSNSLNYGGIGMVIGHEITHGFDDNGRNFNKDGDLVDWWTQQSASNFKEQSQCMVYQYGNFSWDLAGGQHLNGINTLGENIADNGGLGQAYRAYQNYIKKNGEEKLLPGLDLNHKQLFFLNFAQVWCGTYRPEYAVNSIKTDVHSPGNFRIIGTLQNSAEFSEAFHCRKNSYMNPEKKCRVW

[4] = biological target: angiotensin-converting enzyme (ACE) (Homo sapiens, UniProt P12821); assay: Selectivity: zinc-dependent enzyme ACE; format: biochemical; details: 50 μM
Sequence of angiotensin-converting enzyme (ACE) (P12821 30-1306, species assumed): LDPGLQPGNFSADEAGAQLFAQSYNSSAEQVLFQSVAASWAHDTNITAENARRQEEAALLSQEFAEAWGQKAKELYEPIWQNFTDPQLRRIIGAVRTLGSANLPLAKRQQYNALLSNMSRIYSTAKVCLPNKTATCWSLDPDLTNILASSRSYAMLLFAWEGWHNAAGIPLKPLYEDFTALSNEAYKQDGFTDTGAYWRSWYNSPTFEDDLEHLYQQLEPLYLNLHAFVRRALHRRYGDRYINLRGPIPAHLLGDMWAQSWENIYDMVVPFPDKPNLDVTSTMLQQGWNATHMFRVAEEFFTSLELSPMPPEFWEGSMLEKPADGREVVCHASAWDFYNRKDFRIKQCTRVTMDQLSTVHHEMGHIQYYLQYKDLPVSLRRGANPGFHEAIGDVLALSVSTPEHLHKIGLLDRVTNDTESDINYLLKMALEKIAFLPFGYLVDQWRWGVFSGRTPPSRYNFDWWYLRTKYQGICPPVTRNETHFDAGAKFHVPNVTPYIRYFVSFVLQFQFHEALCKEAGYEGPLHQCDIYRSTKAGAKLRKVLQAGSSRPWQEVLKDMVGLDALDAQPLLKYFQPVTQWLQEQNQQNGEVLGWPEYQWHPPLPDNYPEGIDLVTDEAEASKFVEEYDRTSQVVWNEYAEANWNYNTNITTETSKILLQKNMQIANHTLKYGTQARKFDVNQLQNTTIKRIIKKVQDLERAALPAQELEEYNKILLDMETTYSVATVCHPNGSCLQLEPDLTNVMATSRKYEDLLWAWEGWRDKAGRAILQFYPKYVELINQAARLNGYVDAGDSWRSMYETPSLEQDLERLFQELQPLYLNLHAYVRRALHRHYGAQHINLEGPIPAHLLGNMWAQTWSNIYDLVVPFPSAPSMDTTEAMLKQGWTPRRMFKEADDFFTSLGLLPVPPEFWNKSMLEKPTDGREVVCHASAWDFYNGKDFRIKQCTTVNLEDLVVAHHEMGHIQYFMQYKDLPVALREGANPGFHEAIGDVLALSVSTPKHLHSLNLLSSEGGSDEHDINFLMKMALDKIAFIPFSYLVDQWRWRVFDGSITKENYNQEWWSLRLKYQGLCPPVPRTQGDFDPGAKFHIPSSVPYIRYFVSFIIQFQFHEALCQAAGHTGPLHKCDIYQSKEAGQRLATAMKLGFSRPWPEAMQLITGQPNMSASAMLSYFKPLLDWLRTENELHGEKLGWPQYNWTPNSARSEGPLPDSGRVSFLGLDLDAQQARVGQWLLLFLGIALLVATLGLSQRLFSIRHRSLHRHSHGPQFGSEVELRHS

[5] = test system: isofunctional, but zinc-independent enzyme activities present in cytosolic and microsomal fractions of mouse brain or small intestine; assay: Isofunctional zinc-independent enzyme activities in mouse tissue fractions; format: biochemical; details: 300 μM
[6] = biological target: T4, human fatty acid amide hydrolase (FAAH)-1 (Homo sapiens, UniProt O00519); assay: Selectivity: FAAH-1 activity; format: biochemical; details: 300 μM
T4 sequence (O00519 1-579): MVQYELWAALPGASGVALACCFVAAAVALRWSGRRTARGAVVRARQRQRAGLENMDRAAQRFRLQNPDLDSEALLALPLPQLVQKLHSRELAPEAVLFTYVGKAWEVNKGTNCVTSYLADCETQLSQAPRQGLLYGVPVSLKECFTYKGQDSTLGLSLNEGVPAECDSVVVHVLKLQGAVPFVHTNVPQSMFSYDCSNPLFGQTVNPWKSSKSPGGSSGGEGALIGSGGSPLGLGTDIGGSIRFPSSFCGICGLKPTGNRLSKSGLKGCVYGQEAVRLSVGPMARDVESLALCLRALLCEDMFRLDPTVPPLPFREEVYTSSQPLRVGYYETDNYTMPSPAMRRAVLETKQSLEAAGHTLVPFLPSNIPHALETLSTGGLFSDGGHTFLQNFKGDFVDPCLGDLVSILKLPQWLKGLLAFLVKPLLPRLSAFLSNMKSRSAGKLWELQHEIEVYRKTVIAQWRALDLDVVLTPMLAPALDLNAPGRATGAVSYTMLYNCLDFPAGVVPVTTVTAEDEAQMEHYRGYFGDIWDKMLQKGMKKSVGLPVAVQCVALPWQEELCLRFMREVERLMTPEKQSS

[7] = biological target: T5, human N-acylethanolamine acid amidase (NAAA) (Homo sapiens, UniProt Q02083); assay: Selectivity: NAAA activity; format: biochemical; details: 300 μM
T5 sequence (Q02083 29-359): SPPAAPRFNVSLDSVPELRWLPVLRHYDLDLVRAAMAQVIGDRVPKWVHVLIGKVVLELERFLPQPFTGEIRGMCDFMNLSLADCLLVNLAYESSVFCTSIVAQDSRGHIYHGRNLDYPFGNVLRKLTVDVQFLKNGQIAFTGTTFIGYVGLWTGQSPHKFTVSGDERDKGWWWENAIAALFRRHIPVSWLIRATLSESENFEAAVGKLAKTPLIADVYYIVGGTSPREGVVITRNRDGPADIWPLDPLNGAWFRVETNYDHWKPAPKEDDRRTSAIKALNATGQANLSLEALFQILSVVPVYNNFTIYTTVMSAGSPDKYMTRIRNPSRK

Human HEK-293 cells = assay: NAPE and FAE levels in intact HEK-293 cells by LC-MS; format: cell-based; details: 50 μM, 4 hours
Outline: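 Human HEK-293 cells, which express NAPE-PLD constitutively, incubated with test compound at 50 μM for 4 h. Lipid extracts then prepared, and NAPE and fatty acid ethanolamide levels measured by liquid chromatography-mass spectrometry.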

[8] = Solubility in assay buffer; format: physicochemical; details: microscopic inspection of assay wells

Sequence of purified human recombinant NAPE-PLD (Q6IQ20 whole entry): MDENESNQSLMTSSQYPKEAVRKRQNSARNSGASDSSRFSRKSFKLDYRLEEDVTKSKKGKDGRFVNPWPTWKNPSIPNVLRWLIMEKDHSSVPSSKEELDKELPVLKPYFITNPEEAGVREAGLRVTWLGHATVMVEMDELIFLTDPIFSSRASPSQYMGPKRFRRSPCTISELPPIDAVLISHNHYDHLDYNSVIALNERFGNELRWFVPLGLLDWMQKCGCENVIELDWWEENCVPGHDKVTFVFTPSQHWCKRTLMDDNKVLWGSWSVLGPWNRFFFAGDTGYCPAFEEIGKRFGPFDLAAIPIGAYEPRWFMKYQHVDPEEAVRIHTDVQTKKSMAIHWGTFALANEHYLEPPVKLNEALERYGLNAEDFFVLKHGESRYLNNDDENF

Row | Structure (SMILES) | Time-course of NAPE-PLD inhibition ([1]; 18 at 50 or 100 μM) | Mechanism of NAPE-PLD inhibition (kinetic analyses) ([1]; Michaelis-Menten kinetics, 18 at 50 or 100 μM) | Reversibility upon dilution of enzyme-inhibitor complex (rapid dilution assay) ([1]; preincubated with 100 μM) | IC50 (Q320A NAPE-PLD mutant) | IC50 (Q320S NAPE-PLD) | Susceptibility of Q158S/Y159S mutant to inhibition [2] | Inhibitory effect on carbonic anhydrase (CA) II [3] | Inhibitory effect on neutral endopeptidase (neutral endopeptidase) | Inhibitory effect on angiotensin-converting enzyme (ACE) [4] | Effect on isofunctional zinc-independent enzyme activities [5] | Effect on human FAAH-1 activity [6] | Effect on human NAAA activity [7] | Endogenous oleoylethanolamide (OEA) levels in HEK-293 cells (Human HEK-293 cells) | Endogenous palmitoylethanolamide (PEA) levels in HEK-293 cells (Human HEK-293 cells) | NAPE levels in HEK-293 cells (Human HEK-293 cells) | Solubility in assay / aqueous buffer [8] | Inhibition of purified NAPE-PLD (concentration-response, Figure 3a) ([1]; identical conditions as 18)
1 | O=c1[nH]c(=O)c2cc(S(=O)(=O)Nc3ccc(-c4ccncc4)cc3)ccc2[nH]1 [Compound 18, 2,4-dioxo-N-[4-(4-pyridyl)phenyl]-1H-quinazoline-6-sulfonamide] | rapid | uncompetitive | readily reversed | 89.2 ± 2.3 µM | 36.7 ± 1.6 µM | as susceptible to inhibition by 18 as wild-type NAPE-PLD | no inhibitory effect | no inhibitory effect | no inhibitory effect | did not affect | did not affect | did not affect | remained unmodified | remained unmodified | substantial accumulation | adequate solubility | –
2 | O=C(Cc1cccs1)N[C@@H]1C(=O)N2C(C(=O)O)=C(/C=C/c3ccc([N+](=O)[O-])cc3[N+](=O)[O-])CS[C@H]12 [nitrocefin, reference compound] | – | – | – | – | – | – | – | – | – | – | – | – | – | – | – | – | inactive

Reference: paper PMC5730275 (Chemical communications (Cambridge, England), 2017)
